Assay results gathered from unrelated publications.
Compare with care: the assays were run in different laboratories.
Target: Mitogen-activated protein kinase kinase kinase 11 (MAP3K11, Homo sapiens, UniProt Q16584)

N[C@H]1CCN(c2nccc(-c3cnn4ncccc34)n2)C1  remaining binding (binding; 1 µM): 85%
O=C(NCC1CCOCC1)c1n[nH]cc1NC(=O)c1c(F)cccc1F  remaining binding (binding, competition with immobilised ligand; 1 µM): 100%
O=C(c1ccc(Nc2ncc(Cl)c(-c3cc4ccccc4s3)n2)cc1)N1CCC(N2CCCC2)CC1  remaining binding (binding, competition with immobilised ligand; 1 µM): 11%
CN(C)c1nccc(-c2cnn3ncccc23)n1  remaining binding (binding; 1 µM): 98%
Cn1cc(Cl)c2c(Oc3c(F)cc(Nc4cc(Cl)nc(N)n4)cc3F)ccnc21  remaining binding (cell-free assay, competition with immobilised ligand; 0.1 µM): 100%
CN(C)c1nccc(-c2cnc3ncccn23)n1  remaining binding (binding; 1 µM): 88%
COc1cnc(Nc2cccc(S(N)(=O)=O)c2)nc1N1CCN(c2ccccc2)C(=O)C1  remaining binding (binding, competition with immobilised ligand; 1 µM): 100%
CC1CCCN1c1nccc(-c2cnn3ncccc23)n1 (centres unmarked)  remaining binding (binding; 1 µM): 100%
O=c1nc(-c2ccccn2)sc2ccccc12  remaining binding (binding, competition with immobilised ligand; 1 µM): 100%
C[C@@H]1CCN(c2nccc(-c3cnn4ncccc34)n2)C1  remaining binding (binding; 1 µM): 100%
FC(F)(F)Oc1cccc(-c2cnc3ccc(-c4ccncc4)nn23)c1  remaining binding (cell-free assay, competition with immobilised ligand; 5 µM): 95%
CCCOc1ccc([C@H]2[C@H](C(=O)O)[C@@H](c3ccc4c(c3)OCO4)CN2CC(=O)Nc2c(CC)cccc2CC)cc1  remaining binding (cell-free assay, competition with immobilised ligand; 1 µM): 100%
c1cncc(-c2cccc(Nc3nccc(NC4CCCCC4)n3)c2)c1  remaining binding (binding, competition with immobilised ligand; 10 µM): 30%
O=C(NCc1ncc(C(F)(F)F)cc1Cl)c1ccc2c(c1)C1(CCS(=O)(=O)CC1)[C@H](C1CC1)N2S(=O)(=O)c1ccc(F)cc1  remaining binding (cell-free assay, competition with immobilised ligand; 1 µM): 100%
Nc1ncc2c(n1)-c1c([nH]c3ccc(C#CC4CC4)cc13)CCCC2  remaining binding (binding, competition with immobilised ligand; 1 µM): 97%
C[C@@H]1CN(c2cc(-c3nn(C)c4ccc(OC5(C)CC5)cc34)ncn2)C[C@H](C)O1  remaining binding (cell-free assay, competition with immobilised ligand; 1 µM): 100%
O=C(NCCCN1CCOCC1)c1ccc(Nc2ncc(Cl)c(-c3ccc(Cl)s3)n2)cc1  remaining binding (binding, competition with immobilised ligand; 1 µM): 13%
C[C@H](c1cccc(C#N)c1)n1cc(Cl)cc(C(N)=O)c1=N  remaining binding (cell-free assay, competition with immobilised ligand; 1 µM): 100%
CN(CCCC(F)(F)F)c1nccc(-c2cnn3ncccc23)n1  remaining binding (binding; 1 µM): 75%
Cc1cnc(Nc2ccc(C(=O)N3CCC(N4CCCC4)CC3)cc2)nc1-c1cc2ccccc2s1  remaining binding (binding, competition with immobilised ligand; 1 µM): 13%
